This is a sample that favours compounds with a hit; in the whole collection about 3% have one here.
PLCb3 inh = blocks human PLC-beta3 enzyme activity | inhibition, % at 12.2 µM | Q01970 | Purified PLC-beta3, fluorogenic substrate, fluorescence | 0.18% of 370,000 active | AID 720704;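 further: 0% = median of compound wells on plate and 100% = full blocker control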
DDE Tn7 FP inh = disrupts Tn7 cyclic peptide binding to fibrin D-Dimer-E complex; P02675; 0.13% of 370,000 active; FP displacement of FITC-Tn7 peptide from fibrin DD(E); 0% = median of compound wells per plate; inhibition, % at 8.3 µM;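 active means inhibition above the mean of compounds falling within the control limits plus 3 SD of them, cut at about 14% in these data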;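 further: 0% = plate median of compound wells and 100% = 10 µM Aha-Tn7 peptide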
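Assay system: Fibrin-DD(E) protein isolated from polymerized human fibrin clots; read-out basis: percent inhibition; medium: Tris/NaCl/CaCl2 buffer, pH 7.8; signal: FP measurement; incubation: 10 min plus 3 h, room temperature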
KLK7 zymogen act = activates the human kallikrein-7 zymogen; P49862; purified proKLK7, EDANS-DABCYL substrate fluorescence; 100% is mature enzyme control, 0% vehicle; activation, % at 7 µM; 0.9% of 370,000 active;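 active means activation above the mean of all tested compounds plus 3 SD, computed per campaign excluding outliers beyond control limits, cut at about 13% in these data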
CendR NRP1 mod = alters CendR peptide binding to human NRP-1. O14786. FAM-RPARPAR peptide binding to NRP-1, fluorescence polarization. inhibition, % at 25 µM. 0.85% of 360,000 active. AID 602438;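 active means inhibition or corrected inhibition above about 18%, plus a signal ratio from 0.5 to 1.5, limit read from the data, passing the limit was not always enough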
Target sequence (O14786 whole entry, looked up): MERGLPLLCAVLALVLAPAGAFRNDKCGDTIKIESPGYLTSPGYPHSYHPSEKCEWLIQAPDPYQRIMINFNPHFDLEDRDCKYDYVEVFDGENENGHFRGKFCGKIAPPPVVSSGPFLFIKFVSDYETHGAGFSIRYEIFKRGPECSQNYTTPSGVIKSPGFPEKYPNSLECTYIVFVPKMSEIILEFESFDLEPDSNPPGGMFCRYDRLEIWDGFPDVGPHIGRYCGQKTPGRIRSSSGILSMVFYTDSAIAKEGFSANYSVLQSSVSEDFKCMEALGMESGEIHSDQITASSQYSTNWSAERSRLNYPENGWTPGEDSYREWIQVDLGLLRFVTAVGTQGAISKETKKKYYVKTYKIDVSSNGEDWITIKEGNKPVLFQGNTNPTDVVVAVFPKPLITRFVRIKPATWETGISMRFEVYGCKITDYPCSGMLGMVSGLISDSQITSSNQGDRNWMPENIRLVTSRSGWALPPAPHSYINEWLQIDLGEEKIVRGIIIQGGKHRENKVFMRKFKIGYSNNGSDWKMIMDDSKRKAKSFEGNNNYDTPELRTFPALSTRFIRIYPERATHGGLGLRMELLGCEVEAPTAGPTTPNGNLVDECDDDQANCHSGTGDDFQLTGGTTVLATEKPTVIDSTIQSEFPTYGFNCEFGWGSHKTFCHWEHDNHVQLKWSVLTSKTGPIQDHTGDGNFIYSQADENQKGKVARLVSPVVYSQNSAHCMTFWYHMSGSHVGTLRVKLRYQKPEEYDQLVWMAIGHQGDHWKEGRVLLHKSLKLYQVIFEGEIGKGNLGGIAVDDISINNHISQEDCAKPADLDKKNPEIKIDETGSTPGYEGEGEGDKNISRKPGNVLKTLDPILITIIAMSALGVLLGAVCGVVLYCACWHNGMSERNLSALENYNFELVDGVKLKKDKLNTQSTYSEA
PLCg1 inh = blocks human PLC-gamma1 enzyme activity. P19174. purified PLC-gamma1, fluorogenic substrate, fluorescence. inhibition, % at 12.2 µM. 0.84% of 370,000 active; in the data active means inhibition above about 9.5%
DDE Tn6 FP inh = disrupts Tn6 cyclic peptide binding to fibrin D-Dimer-E complex | 0.21% of 370,000 active | Fibrin DD(E) TRITC-Tn6 fluorescence polarization displacement | inhibition, % at 8.3 µM | P02675;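 active means inhibition above a per-campaign cutoff: mean of compounds within control limits plus 3 SD, cut at about 15% in these data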;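 further: 0% = median of all compound wells on the plate and 100% = blocking peptide control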
PLCg1 ctr = counter-screen for PLC-beta3 inhibitors: inhibitors of human PLC-gamma1; 3.1% of 3,300 active; inhibition, % at 12.3 µM; purified PLC-gamma1, fluorogenic substrate, fluorescence; shares compounds with PLCg1 inh; AID 743258; in the data active means inhibition above about 9.5%
PLCbeta3 conf = confirmation of human PLC-beta3 inhibitors. shares compounds with PLCg1 inh. purified PLC-beta3, fluorogenic substrate fluorescence. inhibition, % at 12.3 µM. 1% of 3,300 active. AID 743261
Starred values were filed as active, the others as inactive; i = inactive; x = no result shown. Unless noted, no stated cut-off is given here; in the data, active means inhibition above about 11%; inactive means the rest.

SMILES | PLCb3 inh | DDE Tn7 FP inh | KLK7 zymogen act | CendR NRP1 mod | PLCg1 inh | DDE Tn6 FP inh | PLCg1 ctr | PLCbeta3 conf
O=C(CCC1CCCN(C(=O)c2cncs2)C1)NCc1ccc(F)c(F)c1 (configuration not stated) | 4.8 | 1.5 | 0.4 | 1.1 | 10.5* | 2.4 | -7.4 | -5.4
COC(=O)[C@]1(C)CN(C(=O)OC(C)(C)C)C2=C1C(=O)C[C@@](C)(C(=O)OC(C)(C)C)C2 | -1.3 | 0.3 | -0.3 | x | -0.3 | 2.5 | x | x
Cc1nnc(C)n1N=Cc1ccc(O)cc1O | -13.7 | -2.3 | -2.2 | x | -9.5 | -6.4 | x | x
Cc1ccc(S(=O)(=O)Nc2cccc(-c3cn4ccsc4n3)c2)cc1 | 4.8 | -8.7 | -0.4 | 2.2 | -0.6 | -0.3 | x | x
CCCCOc1cccc(C(=O)Nc2ccc(N3CCN(CC)CC3)cc2)c1 | 10.8* | -0.4 | 0.4 | 4.7 | 3.3 | -3.5 | -1.2 | 5.8
O=C(CSc1nnc(-c2cccnc2)n1-c1ccccc1)Nc1ccc(OCc2ccccc2)cc1 | 2.8 | 9.7 | 0.6 | x | -0.7 | -2.7 | x | x
O=C(NCc1ccccc1)C1CCN(c2nc(-c3ccc(Br)cc3)cs2)CC1 | -17.7 | -2.2 | x | x | -8.6 | 1.0 | x | x
COC(=O)c1ccc(NC(=S)NC2CC3CCC2C3)cc1 (configuration not stated) | 5.5 | 2.8 | -0.7 | 3.1 | 9.6* | -4.9 | 4.1 | 3.8
COC(=O)c1ccc(Cn2ccc3ccc(-c4ccc5ccn(Cc6ccc(OC)cc6)c5c4)cc32)cc1 | -105.9 | 5.2 | -0.9 | x | -76.8 | -0.1 | x | x
CCOc1cc2c(C#N)c(N3CCCCC3)nc(N)c2c(N)n1 | -290.8 | 1.9 | -6.4 | -96.8 | -189.3 | -0.5 | x | x
O=C(O)CCC(=O)Nc1cccc(C(=O)c2ccccc2)c1 | -7.1 | 2.7 | 0.1 | -3.8 | -0.7 | 1.3 | x | x
O=C(NCC(c1ccccc1)c1ccccc1)[C@H](Cc1ccccc1)NC1(C(=O)NC2CCCCC2)CCOCC1 | 3.2 | -0.3 | x | x | 13.8* | -0.2 | 1.9 | 5.0
O=S(=O)(c1ccccc1)c1ccccc1/C=N\O | 0.6 | -5.0 | -0.1 | 0.5 | 10.9* | 5.1 | -4.3 | -5.3
Cc1ccc(S(=O)(=O)N2CCN(C(=O)c3n[nH]c4ccccc34)CC2)cc1 | 1.9 | -1.3 | 4.8 | 0.0 | 1.2 | -0.7 | x | x
Cc1ccccc1NC(=O)c1ccc2c(c1)CCN2S(C)(=O)=O | 4.8 | 2.5 | -0.1 | -1.2 | 6.5 | -1.8 | x | x
Cc1ccc(-c2csc(N(CC3CCCO3)C(=O)c3ccco3)n2)cc1 (configuration not stated) | 3.9 | -4.3 | 0.1 | -8.4 | 11.3* | -9.1 | -12.1 | -6.4
COc1ccccc1/C=C(/C(=O)OCC(=O)NCc1ccccc1)c1ccccc1 | 12.1* | -5.2 | 0.5 | -2.0 | 12.7* | 1.9 | -1.2 | -1.5
COc1cccc(CNC(=O)C(C(=O)NCc2cccc(OC)c2)c2ncc(C(F)(F)F)cc2Cl)c1 | 2.5 | -2.2 | 0.9 | 7.8 | 0.5 | 0.8 | x | x
CCc1cc(C(=O)NNC(=O)CCl)sc1C | 1.6 | -0.3 | 0.0 | -4.3 | 10.6* | -5.3 | -3.3 | -2.4
COC(=O)C1CN(Cc2cn(Cc3ccccc3)nn2)CCS(=O)(=O)N1Cc1ccc(Cl)cc1 (configuration not stated) | -0.4 | -7.5 | 0.6 | x | -0.1 | 1.9 | x | x
CCC(CO)Nc1cccc2c1S(=O)(=O)N(Cc1cn(Cc3cccc(C(F)(F)F)c3)nn1)Cc1ccccc1O2 (configuration not stated) | -13.7 | 4.8 | 0.1 | x | -8.2 | -4.5 | x | x
Clc1ccc(SCCCCN2CCOCC2)cc1 | 8.9 | 0.0 | -0.1 | 4.1 | 13.6* | -7.3 | 0.3 | 2.1
OC(c1ccccc1)(c1ccccc1)C1CCN(CCCOc2ccc(Br)cc2)CC1 | 3.7 | -15.3 | 0.3 | x | 4.4 | 6.1 | x | x
Cc1csc(Nc2nc(N)c(C(=O)Nc3ccccc3)o2)n1 | 10.7* | 0.7 | 0.1 | -8.7 | 13.7* | 0.2 | -0.7 | 4.4
COC(=O)C1C(c2ccccc2)C(C(=O)N2CCOCC2)C1c1ccccc1 (configuration not stated) | 15.3* | 2.2 | -0.5 | 9.2 | -1.1 | 1.4 | -2.0 | 2.8
SMILES | PLCb3 inh | DDE Tn7 FP inh | KLK7 zymogen act | CendR NRP1 mod | PLCg1 inh | DDE Tn6 FP inh | PLCg1 ctr | PLCbeta3 conf
CC(Sc1ccc2c(c1)OCCO2)C(=O)Nc1ccc(N2CCOCC2)cc1 (configuration not stated) | -3.5 | 6.3 | 0.4 | 0.6 | 13.1* | -7.3 | -5.0 | -0.9
Brc1ccc(-c2ccc3c(n2)CCCN3Cc2ccccn2)cc1 | -86.4 | 5.2 | -1.4 | x | -75.2 | 6.1 | x | x
Cc1c(Cl)cccc1N1C(=O)CC(NNC(=O)c2ccc3c(c2)OCO3)C1=O (configuration not stated) | -14.4 | 2.2 | -0.2 | -17.2 | -2.8 | 3.0 | x | x
O=S(=O)(N1CCOCC1)N1CCCN(S(=O)(=O)N2CCOCC2)CC1 | 5.8 | -0.4 | -0.1 | 8.7 | 10.6* | 6.2 | -0.5 | 4.5
COc1ccc2c(C(c3ccccc3O)C3CCCN3S(=O)(=O)c3ccc(C)cc3)cn(C)c2c1 (configuration not stated) | -0.6 | -1.1 | -0.9 | x | 4.9 | -5.5 | x | x
CCCCCC[C@H](CN(CCCC)S(C)(=O)=O)c1ccccc1 | 2.9 | 3.0 | -0.4 | x | 0.0 | 2.0 | x | x
OCc1nc2ccccc2n1Cc1ccc(Cl)cc1 | 1.4 | 2.8 | -0.6 | -12.3 | 10.2* | -1.2 | -10.2 | -4.7
Cc1oc2c(c(C)cc3oc(=O)c(CC(=O)N[C@@H](C)C(=O)O)c(C)c32)c1C | i | 9.0 | 8.6 | -2.5 | i | -5.7 | x | x
CCc1nc2sc3c(c2c(=O)n1N)CCC3 | 1.3 | 1.4 | 0.2 | 3.5 | 11.2* | 4.0 | -3.4 | -2.7
O=C(Nc1ccc(Cl)c(Cl)c1)C1CCN(c2nnc(-n3cccc3)s2)CC1 | -5.4 | 6.4 | 0.7 | x | 0.6 | -4.1 | x | x
Cc1ccc(OC(=O)C2CCN(C(=O)c3ccccc3C)CC2)c(Br)c1 | -0.3 | -3.7 | 0.6 | -3.8 | 10.8* | -8.3 | -3.6 | -5.2
COc1ccccc1C(=O)N(C)c1nnc(-c2ccccc2)s1 | 3.9 | -1.9 | 0.8 | 5.0 | 9.7* | -3.5 | -1.3 | 1.6
CCc1ccccc1N/C(=N\S(=O)(=O)c1ccccc1)C(F)(F)F | 3.5 | 9.2 | -0.5 | 11.1 | -0.8 | 1.3 | x | x
CCOC(=O)C1=C(C)N(CCCC(=O)O)C(=O)NC1c1ccccc1OS(=O)(=O)c1ccc([N+](=O)[O-])cc1 (configuration not stated) | 7.5 | -3.7 | 0.5 | -5.7 | 12.4* | -0.2 | 7.0 | 0.5
